Laboratory results from ChEMBL document CHEMBL3822431, “Hydroxychalcone inhibitors of Streptococcus mutans glucosyl transferases and biofilms as potential anticaries agents” (Bioorg Med Chem Lett, 2016).
Calls of active or inactive are those of the source. No cut-off for these calls is given here.

Tests used:
[1] = target: T1, Glucosyltransferase-SI (Streptococcus mutans serotype c (strain ATCC 700610 / UA159)) (UniProt P13470); assay: Inhibition of Wild-type Streptococcus mutans UA159 glucosyltransferase C at 50 uM by coomassie blue staining based SDS-PAGE method
T1 sequence (whole entry): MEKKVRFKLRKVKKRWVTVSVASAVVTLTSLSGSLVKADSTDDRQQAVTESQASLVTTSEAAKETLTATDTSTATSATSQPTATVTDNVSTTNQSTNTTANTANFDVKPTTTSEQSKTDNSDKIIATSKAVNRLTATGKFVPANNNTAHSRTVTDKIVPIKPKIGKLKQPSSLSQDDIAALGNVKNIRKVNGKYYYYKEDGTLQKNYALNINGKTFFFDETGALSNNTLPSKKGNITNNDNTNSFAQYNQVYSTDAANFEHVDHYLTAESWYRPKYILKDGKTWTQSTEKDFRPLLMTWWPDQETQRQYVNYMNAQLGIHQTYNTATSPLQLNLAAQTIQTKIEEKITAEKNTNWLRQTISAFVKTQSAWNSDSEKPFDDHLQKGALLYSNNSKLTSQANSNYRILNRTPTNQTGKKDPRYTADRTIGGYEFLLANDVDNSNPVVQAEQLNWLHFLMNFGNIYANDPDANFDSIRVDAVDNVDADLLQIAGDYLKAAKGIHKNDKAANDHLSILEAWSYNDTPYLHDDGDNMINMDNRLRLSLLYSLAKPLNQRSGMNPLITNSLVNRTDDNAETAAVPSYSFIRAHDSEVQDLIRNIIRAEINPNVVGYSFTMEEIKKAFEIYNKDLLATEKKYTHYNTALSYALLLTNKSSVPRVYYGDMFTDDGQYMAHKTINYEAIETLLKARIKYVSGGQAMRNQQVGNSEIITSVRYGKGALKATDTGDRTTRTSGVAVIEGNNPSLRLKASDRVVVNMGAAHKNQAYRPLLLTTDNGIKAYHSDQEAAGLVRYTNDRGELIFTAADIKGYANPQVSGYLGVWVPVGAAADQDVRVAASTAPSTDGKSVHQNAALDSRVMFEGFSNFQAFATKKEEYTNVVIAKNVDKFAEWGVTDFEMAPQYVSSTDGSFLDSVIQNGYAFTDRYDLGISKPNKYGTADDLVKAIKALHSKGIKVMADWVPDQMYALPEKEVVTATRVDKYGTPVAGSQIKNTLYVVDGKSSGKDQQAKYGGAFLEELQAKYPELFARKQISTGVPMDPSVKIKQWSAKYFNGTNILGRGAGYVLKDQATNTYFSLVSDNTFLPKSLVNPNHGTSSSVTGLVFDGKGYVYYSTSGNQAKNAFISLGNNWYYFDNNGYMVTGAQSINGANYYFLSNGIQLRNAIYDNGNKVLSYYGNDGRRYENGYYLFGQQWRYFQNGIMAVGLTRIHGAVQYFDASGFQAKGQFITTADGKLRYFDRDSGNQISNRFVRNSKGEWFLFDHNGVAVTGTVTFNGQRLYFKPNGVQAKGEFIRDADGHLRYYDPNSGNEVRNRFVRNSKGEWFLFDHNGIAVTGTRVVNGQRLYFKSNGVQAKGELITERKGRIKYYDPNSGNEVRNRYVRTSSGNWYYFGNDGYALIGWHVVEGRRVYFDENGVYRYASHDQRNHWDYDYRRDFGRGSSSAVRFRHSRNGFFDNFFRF
How it was run: (§1)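 Compound (50 µM) added to overnight S. mutans UA159 wild-type cultures; Gtfs collected and concentrated from supernatants, run on SDS-PAGE in duplicate; one gel Coomassie blue stained for protein levels.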

[2] = target: T2, Glucosyltransferase-I (Streptococcus mutans serotype c (strain ATCC 700610 / UA159)) (UniProt P08987); assay: Inhibition of Wild-type Streptococcus mutans UA159 glucosyltransferase B at 50 uM by coomassie blue staining based SDS-PAGE method; how it was run: as §1
T2 sequence (whole entry): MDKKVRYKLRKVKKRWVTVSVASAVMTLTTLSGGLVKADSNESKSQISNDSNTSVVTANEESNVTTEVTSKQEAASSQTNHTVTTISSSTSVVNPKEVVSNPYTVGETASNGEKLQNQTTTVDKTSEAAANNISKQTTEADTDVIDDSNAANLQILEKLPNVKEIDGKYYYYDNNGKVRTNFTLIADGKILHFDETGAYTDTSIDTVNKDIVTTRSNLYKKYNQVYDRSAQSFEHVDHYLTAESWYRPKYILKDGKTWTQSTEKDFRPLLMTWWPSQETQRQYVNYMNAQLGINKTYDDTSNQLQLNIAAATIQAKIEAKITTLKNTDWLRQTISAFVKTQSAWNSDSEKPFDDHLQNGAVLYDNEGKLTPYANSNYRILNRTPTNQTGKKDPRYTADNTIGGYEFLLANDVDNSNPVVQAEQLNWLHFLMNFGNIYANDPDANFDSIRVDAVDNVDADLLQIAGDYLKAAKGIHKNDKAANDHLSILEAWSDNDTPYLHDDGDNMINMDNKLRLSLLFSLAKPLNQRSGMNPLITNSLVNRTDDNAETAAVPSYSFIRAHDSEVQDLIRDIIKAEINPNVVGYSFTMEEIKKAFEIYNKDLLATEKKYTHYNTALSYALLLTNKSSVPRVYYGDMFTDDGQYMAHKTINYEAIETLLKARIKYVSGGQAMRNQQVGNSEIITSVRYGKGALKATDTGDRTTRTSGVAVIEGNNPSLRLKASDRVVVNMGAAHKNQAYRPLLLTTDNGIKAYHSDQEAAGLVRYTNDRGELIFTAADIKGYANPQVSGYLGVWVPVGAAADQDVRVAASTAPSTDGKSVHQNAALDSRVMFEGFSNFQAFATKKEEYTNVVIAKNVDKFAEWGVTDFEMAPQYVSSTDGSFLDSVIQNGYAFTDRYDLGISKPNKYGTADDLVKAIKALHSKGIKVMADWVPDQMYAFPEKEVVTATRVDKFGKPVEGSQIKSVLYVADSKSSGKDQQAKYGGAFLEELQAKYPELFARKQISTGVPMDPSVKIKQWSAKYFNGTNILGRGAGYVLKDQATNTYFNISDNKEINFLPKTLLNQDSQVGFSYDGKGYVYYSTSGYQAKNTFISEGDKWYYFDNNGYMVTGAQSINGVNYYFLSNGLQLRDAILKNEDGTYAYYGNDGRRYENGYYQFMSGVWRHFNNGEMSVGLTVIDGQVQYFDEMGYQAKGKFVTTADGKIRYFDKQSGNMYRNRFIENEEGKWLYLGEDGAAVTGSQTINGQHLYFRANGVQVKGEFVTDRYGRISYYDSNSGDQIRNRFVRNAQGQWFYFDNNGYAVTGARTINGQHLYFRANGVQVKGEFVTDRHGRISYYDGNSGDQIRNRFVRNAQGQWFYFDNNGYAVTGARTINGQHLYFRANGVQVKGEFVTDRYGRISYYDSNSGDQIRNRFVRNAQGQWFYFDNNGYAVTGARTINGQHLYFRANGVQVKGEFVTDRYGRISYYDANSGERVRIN

SMILES	inhibition [1]	inhibition [2]
O=C(/C=C/c1ccc(O)cc1O)c1ccc(O)cc1	Active	Active
O=C(/C=C/c1ccc(O)cc1O)c1cccc(O)c1 (stereo in doubt; 9a)	Active	Active
O=C(/C=C\c1ccc(O)cc1O)c1cccc(O)c1	Active	Active
O=C(/C=C\c1ccc(O)cc1O)c1ccc(O)cc1	Active	Active
O=C(/C=C/c1cc(O)c(O)cc1O)c1ccccc1O (stereo in doubt; 18c)	Active	Active
